The list is not random: actives were taken first. Their share in the collection is about 2.1%.
CRFR2-BP ag = agonists of human CRF-binding protein/CRF-R2 receptor complex. HEK293 CRF-R2/CRF-BP, calcium dye fluorescence (FLIPR); percent of saturating CRF peptide response. activation, % at 13.2 µM. 350,000 compounds, 0.46% hits;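 active means activation of at least 50%, plus an integration ratio under a set limit after plate pattern correction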;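 further: plate controls were neutral control wells without compound for no effect and CRF at EC100 for full effect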
TRPML3 agonist = activates the human TRPML3 channel; activation, % at 3 µM; AID 1448; 220,000 compounds, 0.29% hits; Q8TDD5; HEK293 TRPML3-YFP, Fluo-8 calcium fluorescence; 100% = the carbachol control signal;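 active means activation above its plate's cutoff, the mean activation of the plate's test wells plus 3 SD, cut at about 12% in these data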;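 further: 0% = DMSO only wells and 100% = carbachol wells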
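Test system – HEK293 line with stable expression of human TRPML3-YFP channel · Control set – carbachol 87 µM final as high control (100%), DMSO as low control (0%) · Signal – Fluo-8 calcium dye fluorescence, ex 470-495, em 515-575 nm · Incubation – 1-h 37 °C dye load, 5-s basal, 120-s post-compound reads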
zfTRPN1 agonist = zebrafish TRPN1 (NompC) channel agonism; activation, % at 3 µM; 220,000 compounds, 0.18% hits; HEK293 zebrafish TRPN1-YFP, Fluo-8 calcium fluorescence; 100% = response to 87 µM carbachol;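 active means activation above its plate's cutoff, the mean activation of test wells on that plate plus 3 SD, cut at about 19% in these data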;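 further: 0% = DMSO alone and 100% = 87 µM carbachol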
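Material: zebrafish TRPN1-YFP in HEK293 cells; Doses: single test compound dose, 3 µM nominal, 0.3% DMSO; Timing: dye loading 1 h at 37 °C, then 30 min room temperature; Technique: intracellular calcium fluorescence with Fluo-8; Benchmarks: high carbachol 87 µM, low DMSO alone.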
IMP-1 inh-1 = blocks Pseudomonas aeruginosa IMP-1 metallo-beta-lactamase; purified IMP-1, nitrocefin hydrolysis, epi-absorbance fluorescence; inhibition, % at 5.6 µM; 290,000 compounds, 0.45% hits;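 active means inhibition above the mean plus 3 SD of all compounds in the same screening run, cut at about 4.5% in these data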;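 further: 0% = IMP-1 with DMSO and 100% = DMSO wells lacking enzyme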
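System: Purified recombinant IMP-1 metallo-beta-lactamase enzyme | Measured by: Fluorescence quenching readout, ex 480/em 530 nm | Replication: Singlicate | Incubation: 15 min preincubation plus 25 min reaction at 25 °C | Evaluation: Percent inhibition from optical density relative to buffer-blank wells | Benchmarks: DMSO with and without IMP-1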
CRFBP-R2 block = antagonists of CRF-binding protein/CRF-R2 receptor complex; HEK293 CRF-R2/CRF-BP, CRF-induced calcium fluorescence; inhibition, % at 11.8 µM; 350,000 compounds, 0.59% hits;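 active means inhibition of the ligand-induced calcium signal above about 50% at the single tested concentration, limit read from the data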
VIM-2 inh = inhibitors of Pseudomonas aeruginosa VIM-2 metallo-beta-lactamase; purified VIM-2, nitrocefin hydrolysis, epi-absorbance fluorescence; inhibition, % at 5.6 µM; 290,000 compounds, 0.89% hits;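 active means inhibition above the mean of all tested compounds plus 3 SD, cutoff set per screening run, cut at about 7.5% in these data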;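 further: red hydrolysis product quenches plate fluorescence so inhibitors raise well fluorescence; 0% = enzyme with DMSO and 100% = DMSO without enzyme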
IMP-1 inh-2 = selectivity counter-screen for VIM-2 inhibitors: IMP-1 metallo-beta-lactamase inhibitors; inhibition, % at 5.6 µM; shares compounds with VIM-2 inh; 1,300 tested, under 10 active; purified IMP-1, nitrocefin hydrolysis, epi-absorbance fluorescence; call rule not given here;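 further: 0% = enzyme with vehicle and 100% = vehicle without enzyme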
VIM-2 FRET inh = VIM-2 FRET inhibition, artifact counter-screen | shares compounds with VIM-2 inh | purified VIM-2, CCF2 FRET substrate hydrolysis | inhibition, % at 5.6 µM | 1,300 compounds, 23% hits | AID 1857;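 active means inhibition above the mean of all tested compounds plus 3 SD, cut at about 19% in these data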;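 further: 0% = VIM-2 plus DMSO and 100% = no enzyme wells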
TEM-1 counter = selectivity counter-screen for VIM-2 inhibitors: E. coli TEM-1 inhibitors. shares compounds with VIM-2 inh. Purified TEM-1, nitrocefin hydrolysis, epi-absorbance fluorescence. inhibition, % at 5.6 µM. 1,300 compounds, 3% hits;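 active means inhibition above that campaign's mean inhibition plus 3 SD, cut at about 0.46% in these data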;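 further: 0% = TEM-1 with DMSO and 100% = TEM-1 with 100 µM potassium clavulanate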
Target sequence (P62593 whole entry, looked up): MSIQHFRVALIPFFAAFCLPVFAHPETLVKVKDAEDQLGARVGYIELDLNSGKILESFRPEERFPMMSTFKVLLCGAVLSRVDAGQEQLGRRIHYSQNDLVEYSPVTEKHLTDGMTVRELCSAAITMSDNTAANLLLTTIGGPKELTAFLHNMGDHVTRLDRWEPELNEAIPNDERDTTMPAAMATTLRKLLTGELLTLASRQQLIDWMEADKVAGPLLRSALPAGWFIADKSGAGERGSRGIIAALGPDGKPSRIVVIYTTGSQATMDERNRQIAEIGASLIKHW
VIM-2 confirm 2 = confirmation of P. aeruginosa VIM-2 metallo-beta-lactamase inhibitors. AID 2187. inhibition, % at 5.6 µM. shares compounds with VIM-2 inh. purified VIM-2, nitrocefin hydrolysis, epi-absorbance. 1,300 compounds, 96% hits;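 active means inhibition of the VIM-2 beta-lactamase enzyme above about 11% from the earlier first-round screen, limit read from the data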;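 further: 0% = VIM-2 with DMSO and 100% = buffer wells without enzyme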
Active calls of the source: *; . = not tested or not shown.

SMILES	CRFR2-BP ag	TRPML3 agonist	zfTRPN1 agonist	IMP-1 inh-1	CRFBP-R2 block	VIM-2 inh	IMP-1 inh-2	VIM-2 FRET inh	TEM-1 counter	VIM-2 confirm 2
CC(Oc1ccc2c3c(c(=O)oc2c1)CCCC3)C(=O)NCCCn1ccnc1 (stereo not drawn)	-1	.	.	-4	-5	23*	-4	-6	-6	40*
COCCSc1nc(N)c2c3c(sc2n1)CN(C)CC3	5	1	2	-2	-8	-2	.	.	.	.
COc1cc2ccnc(C=O)c2cc1OC	6	.	.	.	-25	.	.	.	.	.
c1ccc(-c2noc(-c3ccco3)n2)nc1	-1	0	0	0	-3	-5	.	.	.	.
CC(C)c1ccc(S(=O)(=O)N2CCN(C(=O)CN3C(=O)c4ccccc4C3=O)CC2)cc1	-2	.	.	.	17	.	.	.	.	.
Oc1cccc(/C=N/Nc2nn3cnnc3c3ccccc23)c1	-1	1	2	-4	4	16*	-4	0	-5	37*
Cc1ccc(C2=Nn3c(COc4ccc(Cl)cc4)nnc3SC2CC(=O)O)cc1 (stereo not drawn)	0	.	.	-2	-3	2	.	.	.	.
COc1ccc(OC)c(C2C(C(=O)c3ccco3)=C(O)C(=O)N2Cc2cccnc2)c1 (stereo not drawn)	-1	.	.	-2	7	61*	-2	78*	-5	68*
Clc1ccc(C2=C3CCCCn4c(-c5ccccc5)c[n+](c43)C2)cc1	-1	0	0	-4	11	18*	-5	-2	-8	5
CCOc1ccc2[nH]cc(-c3csc(N)n3)c2c1	1	.	.	-1	-5	-2	.	.	.	.
COc1ccc(/C(O)=C2\C(=O)C(=O)N(Cc3ccco3)C2c2cc(OC)ccc2OC)cc1 (stereo not drawn)	1	0	0	-3	-9	12*	-4	35*	-6	26*
CCn1cc(/C=C(\NC(=O)c2ccccc2Cl)C(=O)N2CCN(C)CC2)c2ccccc21	2	.	.	0	-1	2	.	.	.	.
Cn1c(N)c(C(=O)COC(=O)c2cc(C3CC3)nc3ccccc23)c(=O)n(C)c1=O	0	0	2	-3	0	13*	-2	9	-7	63*
Cc1ccc(-c2nnc3c4ccccc4c(C)nn23)cc1S(=O)(=O)N1CCN(CCO)CC1	-1	1	1	-2	-8	25*	-2	14	-10	48*
O=C(CNc1ccc2ccccc2c1)N/N=C/c1cc2ccccc2nc1Cl	0	0	-1	1	-16	22*	-4	3	-9	34*
Cn1c(-c2sccc2OCc2ccc(Cl)cc2Cl)n[nH]c1=S	2	-1	-3	-4	-8	34*	-3	62*	-8	43*
Cc1ccc(C2=NN(C(=O)C3CCCO3)C(c3ccco3)C2)cc1 (stereo not drawn)	-1	-1	-3	-2	13	14*	-3	27*	-6	17*
Cc1ccc(C(=O)NCC(=O)OCCOc2ccccc2Cl)cc1	-1	.	.	.	17	.	.	.	.	.
Cn1c(-c2sccc2OCc2ccccc2)n[nH]c1=S	-1	-1	0	-2	0	35*	-2	72*	-7	54*
Cc1nc2ccccc2c2oc(C(=O)NCCCN3CC(C)CC(C)C3)cc12 (stereo not drawn)	1	.	.	-2	9	15*	-2	1	-6	24*
